Test [1] deals with T1, Estrogen receptor (Mus musculus) (UniProt O08537+P19785). The experiment in a line: Uterotrophic effect in mice as relative uterine weight(mg) at 150 ug (control = […]+/-1.7). The test is classed as functional, tissue-based.
The subject of test [2] is MCF7. Kind of test: Effect on Estrogen receptor positive MCF-7 human breast cancer cell proliferation at 5x10E-6M. Format: functional. The gist of the method: (§1)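 MCF-7 cells were kept in MEM with 5% charcoal-treated newborn calf serum and phenol red for 2 weeks, then about 2×10^4 cells were plated per well. Compounds in 0.1% DMF were added 2 days later and renewed on day 4; DMF alone served as control. Coulter cell counts were taken on day 5; mean of six dishes ± SD; % T/C.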

The target of test [3] is T1, Estrogen receptor (Mus musculus). Kind of test: Percent inhibition of estrone stimulated uterotrophic effect in mice at 150 ug. Format: functional. The procedure, abridged:
(§2)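 Immature mice given test compound per animal sc on three consecutive days together with 0.4 μg estrone/animal/day. Killed 24 h after last injection; uteri fixed in Bouin, dried 100 °C 24 h and weighed. Inhibition = 100 − [(W_S,T − W_V)/(W_S − W_V) × 100] using relative uterus weights; 6-10 animals; Wilcoxon-Mann-Whitney U test.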

In test [4] the test system is MCF7. Kind of test: Effect on [3H]thymidine incorporation into estrogen receptor positive MCF-7 human breast cancer cells at 5*10e-6 M (control = 10.2+/-1.4). Format: functional. The gist of the method:
(§3)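 MCF-7 cells in improved MEM with glutamine, gentamycin and 5% newborn calf serum, switched to charcoal-treated serum two weeks ahead; phenol red present; 37 °C, 5% CO2. About 2×10^4 cells plated per well; compound in 0.1% DMF added 2 days later, renewed on day 4; labelled 3 days later with 1 μCi [3H]thymidine per well for 2 h; cpm/dish, mean of six dishes ± SD.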
For orientation: Incorporation of labelled thymidine or its analogues reports DNA synthesis.

Test [5] addresses T1, Estrogen receptor (Mus musculus). The experiment in a line: Anti-uterotrophic effect in mice as relative uterine weight(mg) at 15 ug. Format: functional. The procedure, abridged: (§4)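 Immature mice received the compound sc per animal on three consecutive days, alone or with 0.4 µg estrone per animal per day. Uteri were taken 24 h after the last injection, Bouin-fixed, dried at 100 °C for 24 h and weighed. Relative uterus weight = dry weight (mg)/body weight (g) × 100; mean of 6-10 animals ± SD; Mann-Whitney U test.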

In test [6] the test system is MCF7. The experiment in a line: Effect on [3H]thymidine incorporation into estrogen receptor positive MCF-7 human breast cancer cells at 1*10^-6 M (control = 10.2+/-1.4). The test is classed as functional. The procedure, abridged: (§5)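 MCF-7 cells were grown in MEM with charcoal-treated 5% newborn calf serum and phenol red, then treated with compounds in 0.1% DMF (renewed on day 4) alongside DMF controls. They were labeled 3 days later with 1 µCi [³H]thymidine per well for 2 h, and incorporated radioactivity per dish was measured; mean of six dishes ± SD; % T/C.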

Test [7] has as its target T1, Estrogen receptor (Mus musculus). Kind of test: Percent inhibition of estrone stimulated uterotrophic effect in mice at 15 ug. Format: functional. The gist of the method: as §2
For test [8], the system named is MCF7. The experiment in a line: Effect on Estrogen receptor positive MCF-7 human breast cancer cell proliferation at 1x10E-6M (control = 24.4+/-3.8). Format: functional. The procedure, abridged: as §1
Test [9] deals with T1, Estrogen receptor (Mus musculus). Kind of test: Uterotrophic effect in mice as relative uterine weight(mg) at 15 ug (control = […]+/-1.7). The test is classed as functional, tissue-based.
Test [10] relates to MCF7. Kind of test: Effect on Estrogen receptor positive MCF-7 human breast cancer cell proliferation at 1x10E-6M. Format: functional. The procedure, abridged:
as §1

The subject of test [11] is MCF7. The experiment in a line: Effect on [3H]thymidine incorporation into estrogen receptor positive MCF-7 human breast cancer cells at 1x10E-6M. Format: functional. The procedure, abridged: as §5
The target in test [12] is T1, Estrogen receptor (Mus musculus). Kind of test: Anti-uterotrophic effect in hormone-dependent transplant MXT bearing mice as relative uterine weight in treated and control mice at 12.5 mg (control=100+/-24). The test is classed as functional.
The test system of test [13] is MCF7. The experiment in a line: Effect on Estrogen receptor positive MCF-7 human breast cancer cell proliferation at 5x10E-6M (control = 24.4+/-3.8). The test is classed as functional. The procedure, abridged: as §1
The species named for test [14] is Mus musculus. The experiment in a line: Relative tumor weight in treated compared to control mice bearing hormone-dependent transplanted MXT mammary tumors at 12.5 mg.
The test system of test [15] is MCF7. The experiment in a line: Effect on [3H]thymidine incorporation into estrogen receptor positive MCF-7 human breast cancer cells at 5x10E-6M. The test is classed as functional. The gist of the method: as §3
Test [16] addresses T1, Estrogen receptor (Mus musculus). The experiment in a line: Anti-uterotrophic effect in mice as relative uterine weight(mg) at 150 ug. Format: functional. The procedure, abridged: as §4
For test [17], the species on record is Mus musculus. Kind of test: Anti-tumor activity in hormone-dependent transplant MXT mammary tumor bearing mice at 12.5 mg (control=197+/-130). The test is classed as functional.
The species entered for test [18] is Mus musculus. Kind of test: Anti-tumor activity in hormone-dependent transplant MXT mammary tumor bearing mice at 8.8 mg (control=388+/-269). Format: functional.
The species entered for test [19] is Mus musculus. The experiment in a line: Relative tumor weight in treated compared to control mice bearing hormone-dependent transplanted MXT mammary tumors at 8.8mg. Format: functional.
In test [20] the test system is MCF7. Kind of test: Effect on Estrogen receptor positive MCF-7 human breast cancer cell proliferation at 5x10E-6M (control = 22.3+/-3.3). Format: functional. The gist of the method:
as §1

For test [21], the species on record is Mus musculus. The experiment in a line: Anti-tumor activity in hormone-dependent transplant MXT mammary tumor bearing mice at 6.2 mg (control=534+/-652). The test is classed as functional.
Test [22] deals with MCF7. The experiment in a line: Effect on Estrogen receptor positive MCF-7 human breast cancer cell proliferation at 1x10E-6M (control = 22.3+/-3.3). Format: functional. The gist of the method:
as §1

Test [23] addresses T1, Estrogen receptor (Mus musculus). Kind of test: Uterotrophic effect in mice as relative uterine weight(mg) at 150 ug (control = 12.4+/-3.7). The test is classed as functional, tissue-based. The gist of the method:
(§6)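 Immature mice dosed sc per animal on three consecutive days; vehicle controls. Killed and weighed 24 h after last injection; uteri fixed in Bouin solution 2 h, washed with alcoholic LiCl, dried at 100 °C for 24 h. Relative uterus weight = uterine dry weight (mg)/body weight (g) × 100; mean of 6-10 animals ± SD.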

For test [24], the species on record is Mus musculus. The experiment in a line: Relative tumor weight in treated compared to control mice bearing hormone-dependent transplanted MXT mammary tumors at 12.4 mg. Format: functional.
The species named for test [25] is Mus musculus. The experiment in a line: Anti-tumor activity in hormone-dependent transplant MXT mammary tumor bearing mice at 12.4 mg (control=534+/-652). The test is classed as functional.
Test [26] has as its system MCF7. The experiment in a line: Effect on [3H]thymidine incorporation into estrogen receptor positive MCF-7 human breast cancer cells at 5x10E-6M (control = 7.7+/-0.8). Format: functional. The procedure, abridged:
as §3

The subject of test [27] is MCF7. Kind of test: Effect on [3H]thymidine incorporation into estrogen receptor positive MCF-7 human breast cancer cells at 1x10E-6M (control = 7.7+/-0.8). The test is classed as functional. The gist of the method: as §5
Test [28] addresses T1, Estrogen receptor (Mus musculus). The experiment in a line: Anti-uterotrophic effect in hormone-dependent transplant MXT bearing mice as relative uterine weight in treated and control mice at 12.4 mg (control=100+/-30). Format: functional.
Test [29] shares this target. The experiment in a line: Anti-uterotrophic effect in hormone-dependent transplant MXT bearing mice as relative uterine weight in treated and control mice at 6.2 mg (control=100+/-30). Format: functional.
The species named for test [30] is Mus musculus. The experiment in a line: Relative tumor weight in treated compared to control mice bearing hormone-dependent transplanted MXT mammary tumors at 6.2 mg. The test is classed as functional.
Test [31] addresses T1, Estrogen receptor (Mus musculus). The experiment in a line: Uterotrophic effect in mice as relative uterine weight(mg) at 15 ug (control = 12.4+/-3.7). The test is classed as functional, tissue-based. The procedure, abridged:
as §6

We go through three compounds from ChEMBL document CHEMBL1125823, “2-Phenylindole-linked [2-(aminoalkyl)pyridine]dichloroplatinum(II): complexes with a selective action on estrogen receptor positive mammary tumors” (1991).

T1 sequence (O08537 whole entry, looked up): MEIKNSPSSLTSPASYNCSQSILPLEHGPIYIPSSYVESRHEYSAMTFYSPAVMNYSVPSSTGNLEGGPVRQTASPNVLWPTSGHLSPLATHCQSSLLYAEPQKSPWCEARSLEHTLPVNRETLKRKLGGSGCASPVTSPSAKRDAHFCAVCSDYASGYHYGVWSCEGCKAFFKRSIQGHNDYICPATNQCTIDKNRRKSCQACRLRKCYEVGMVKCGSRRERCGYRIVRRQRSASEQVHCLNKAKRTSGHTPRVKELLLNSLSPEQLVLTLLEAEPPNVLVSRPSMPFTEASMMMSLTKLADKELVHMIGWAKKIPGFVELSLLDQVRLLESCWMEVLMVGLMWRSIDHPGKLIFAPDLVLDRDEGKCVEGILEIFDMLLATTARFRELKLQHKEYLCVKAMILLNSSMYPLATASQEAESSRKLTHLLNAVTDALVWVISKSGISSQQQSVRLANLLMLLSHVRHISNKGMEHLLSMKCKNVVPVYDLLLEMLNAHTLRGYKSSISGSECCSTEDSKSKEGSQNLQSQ
T1 sequence (P19785 whole entry, looked up): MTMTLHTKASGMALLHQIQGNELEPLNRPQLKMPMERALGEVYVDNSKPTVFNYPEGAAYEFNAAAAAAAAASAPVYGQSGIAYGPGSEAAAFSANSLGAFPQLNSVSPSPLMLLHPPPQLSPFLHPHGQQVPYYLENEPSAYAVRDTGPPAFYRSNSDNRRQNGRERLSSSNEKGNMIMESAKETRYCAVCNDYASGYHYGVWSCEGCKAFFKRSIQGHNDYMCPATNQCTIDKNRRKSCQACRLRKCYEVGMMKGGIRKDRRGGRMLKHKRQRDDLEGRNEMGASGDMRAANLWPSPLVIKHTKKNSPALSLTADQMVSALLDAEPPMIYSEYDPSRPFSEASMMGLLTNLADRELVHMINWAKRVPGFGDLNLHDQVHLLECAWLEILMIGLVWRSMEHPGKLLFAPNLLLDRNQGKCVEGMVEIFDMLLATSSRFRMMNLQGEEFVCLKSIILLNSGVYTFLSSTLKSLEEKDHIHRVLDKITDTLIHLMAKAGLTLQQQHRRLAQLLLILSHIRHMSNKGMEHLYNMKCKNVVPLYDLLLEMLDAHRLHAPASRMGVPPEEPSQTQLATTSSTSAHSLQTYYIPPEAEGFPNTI

One may read the T/C as the result in the treated group divided by that in the control group, in per cent. For orientation: inhibition means the percentage by which the read-out fell short of the control. Lower therefore signals a weak effect. Turning to `Cc1c(-c2ccc(O)cc2)n(CCCCCCNC(C)c2ccccn2)c2ccc(O)cc12` (stereo not drawn), the Relative uterus weight in test [1] is 20.2 mg; in test [5] it was 34.2 mg; in test [9], 14.6 mg; in [16], 22.4 mg. For the same compound, the T/C in test [2] is 39%; in test [10], 52%; in [11], 46%; in test [12] it was 96%; in test [14], 75%; in test [15], 12%. Also, the figures for the inhibition in test [3] and in [7] were 77% and 39%, respectively. In addition, the Activity in [4] worked out at 1200; in [6], 4600. In addition, the Cell no/dish is 126000 in test [8] and 95000 in test [13]. For the same compound, in test [17], the Tumor weight stood at 148 mg.

In turn, `CC/C(=C(\c1ccccc1)c1ccc(OCCN(C)C)cc1)c1ccccc1` [TAMOXIFEN] had a Tumor weight in test [18] of 114 mg. In test [19], this compound gave a T/C of 29%.

Turning to `Cc1c(-c2ccc(O)cc2)n(CCCCCCNCc2ccccn2)c2ccc(O)cc12`, the T/C worked out at 23% in test [2]; 31% in [24]; 48% in test [10]; 13% in test [11]; 137% in [28]; 119% in [29]. For the same compound, the T/C in [30] is on record as 71%; in [15], 5%. This compound also showed an inhibition in test [3] of 31%. For the same compound, the Cell no/dish in test [20] is recorded as 52000; in test [22], 106000. Besides, the Relative uterus weight in [5] turned out to be 46.6 mg; in test [23], 24.9 mg; in test [16], 36.9 mg; in [31], 27.9 mg. The Tumor weight is on record as 378 mg in test [21] and 169 mg in test [25]. The values for the Activity in [26] and in test [27] were 400 and 1000, respectively.
